Test results published in ChEMBL document CHEMBL2440062, “New nucleotide-competitive non-nucleoside inhibitors of terminal deoxynucleotidyl transferase: discovery, characterization, and crystal structure in complex with the target” (J Med Chem, 2013).

How the values were obtained:
[1] = target: T1, DNA polymerase lambda (Homo sapiens) (UniProt Q9UGP5); experiment: Inhibition of human recombinant full length DNA polymerase lambda using [3H]dTTP as substrate and 10 poly(dA)/oligo(dT) as template-primer after 15 mins by scintillation counting analysis
T1 sequence (whole entry): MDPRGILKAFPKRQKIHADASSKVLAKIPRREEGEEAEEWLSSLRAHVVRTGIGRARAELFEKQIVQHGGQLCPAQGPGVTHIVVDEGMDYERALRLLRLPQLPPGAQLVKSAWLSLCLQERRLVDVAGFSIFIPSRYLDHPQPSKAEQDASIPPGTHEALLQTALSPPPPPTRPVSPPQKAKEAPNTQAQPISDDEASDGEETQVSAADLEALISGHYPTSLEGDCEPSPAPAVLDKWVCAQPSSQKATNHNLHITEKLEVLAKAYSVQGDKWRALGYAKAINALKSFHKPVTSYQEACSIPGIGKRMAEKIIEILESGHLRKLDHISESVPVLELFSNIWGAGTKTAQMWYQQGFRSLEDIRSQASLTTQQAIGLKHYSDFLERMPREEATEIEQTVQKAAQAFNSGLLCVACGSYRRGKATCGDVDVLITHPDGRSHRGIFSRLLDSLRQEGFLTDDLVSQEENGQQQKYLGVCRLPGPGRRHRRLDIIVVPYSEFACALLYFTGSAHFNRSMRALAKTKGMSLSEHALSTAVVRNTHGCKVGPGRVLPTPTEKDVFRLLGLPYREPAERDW
Procedure, shortened: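 Recombinant full-length human pol λ at 50 nM was assayed with 0.2 μM poly(dA)/oligo(dT)10:1 (3′-OH ends) and 5 μM [3H]dTTP (5 Ci/mmol). Incubation was 15 min at 37 °C. TCA precipitates were scintillation counted.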

[2] = target: T1, DNA polymerase lambda (Homo sapiens); experiment: Inhibition of human recombinant full length DNA polymerase lambda TdT-like activity using [3H]dNTP as substrate after 10 mins by scintillation counting analysis
Procedure, shortened: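 Full-length recombinant human pol λ (>90% pure) was tested for template-independent activity. Acid-insoluble radioactivity was counted, and ID50 came from dose–response fitting.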

[3] = target: DNA nucleotidylexotransferase (Homo sapiens, UniProt P04053); experiment: Inhibition of human recombinant TdT using [3H]dNTP as substrate after 10 mins by scintillation counting analysis
Procedure, shortened: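 TdT was from Trevigen. TCA-precipitated radioactivity was counted. ID50 came from dose–response fitting. For kinetics, DNA or dNTP was varied at increasing inhibitor, and Ki was obtained via Cheng–Prusoff for a competitive model.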

DNA polymerase beta = DNA polymerase beta (Homo sapiens, UniProt P06746); experiment: Inhibition of human recombinant DNA polymerase beta
MOLT-4 = experiment: Cytotoxicity against human MOLT4 cells overexpressing TdT assessed as growth inhibition after 24 to 48 hrs by MTT assay; type: functional, cell-based
Procedure, shortened: (§1)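 MOLT-4 cells were grown in RPMI-1640 and HeLa cells in DMEM, with 10% FCS at 37 °C. Cells were seeded at 10^5 per well, given 24 h to attach, then exposed to compounds (0.1–100 range) for 24 or 48 h. MTT at 1 mg/mL was added for 2 h at 37 °C, formazan was dissolved in DMSO, and absorbance read at 550 nm versus 0.5% DMSO vehicle. IC50 was obtained by regression, in triplicate.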

HeLa = experiment: Cytotoxicity against TdT-deficient human HeLa cells assessed as growth inhibition after 24 to 48 hrs by MTT assay; type: cell-based; procedure, shortened: as §1

Chain of DNA nucleotidylexotransferase (P04053 whole entry): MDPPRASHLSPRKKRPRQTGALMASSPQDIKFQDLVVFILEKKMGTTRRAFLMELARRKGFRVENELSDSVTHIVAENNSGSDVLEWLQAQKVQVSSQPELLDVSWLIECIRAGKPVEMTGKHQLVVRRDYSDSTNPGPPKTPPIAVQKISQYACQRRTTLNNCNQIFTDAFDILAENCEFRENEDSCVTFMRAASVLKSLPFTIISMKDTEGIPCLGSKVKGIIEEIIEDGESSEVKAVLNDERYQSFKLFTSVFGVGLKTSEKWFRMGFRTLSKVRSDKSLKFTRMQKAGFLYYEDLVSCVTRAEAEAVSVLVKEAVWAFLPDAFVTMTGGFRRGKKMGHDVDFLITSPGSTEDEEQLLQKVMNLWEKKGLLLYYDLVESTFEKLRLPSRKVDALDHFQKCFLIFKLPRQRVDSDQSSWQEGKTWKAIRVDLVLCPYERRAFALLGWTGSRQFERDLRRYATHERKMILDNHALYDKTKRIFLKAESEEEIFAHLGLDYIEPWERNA

ID50 [1]	ID50 [2]	ID50 [3]	IC50 (DNA polymerase beta)	Compound	IC50 (MOLT-4)	IC50 (HeLa)
> 40 µM	> 40 µM	> 40 µM	> 40 µM	CCCn1cc(/C=C/C(=O)CC(=O)C(=O)OCC)c2ccccc21	–	–
> 40 µM	34 µM	1.4 µM	40 µM	N#Cc1ccc(Cn2cc(/C=C/C(=O)CC(=O)C(=O)O)c3ccccc32)cc1	> 40 µM	> 40 µM
> 40 µM	9 µM	13.8 µM	> 40 µM	CC(C)=Cn1cc(/C=C/C(=O)CC(=O)C(=O)O)c2ccccc21	30 µM	> 40 µM
> 40 µM	1.7 µM	7.9 µM	> 40 µM	O=C(/C=C/c1cn(Cc2ccccc2)c2ccccc12)CC(=O)C(=O)O	15 µM	> 40 µM
> 40 µM	> 40 µM	> 40 µM	> 40 µM	C=C(C)Cn1cc(/C=C/C(=O)CC(=O)C(=O)OCC)c2ccccc21	–	–
> 40 µM	> 40 µM	> 40 µM	> 40 µM	CCOC(=O)C(=O)CC(=O)/C=C/c1cn(CC(=O)N(C)C)c2ccccc12	–	–
> 40 µM	> 40 µM	16.3 µM	> 40 µM	CC(C)CCn1cc(/C=C/C(=O)CC(=O)C(=O)O)c2ccccc21	20 µM	> 80 µM
> 40 µM	5 µM	7.3 µM	> 40 µM	C/C=C/Cn1cc(/C=C/C(=O)CC(=O)C(=O)O)c2ccccc21	> 40 µM	> 40 µM
> 40 µM	> 40 µM	10 µM	> 40 µM	O=C(/C=C/c1cn(Cc2ccc(F)cc2)c2ccccc12)CC(=O)C(=O)O	> 40 µM	> 40 µM
> 50 µM	2 µM	47 µM	> 40 µM	O=C(/C=C/c1cn(-c2ccccc2)c2ccccc12)CC(=O)C(=O)O	> 40 µM	> 40 µM
> 40 µM	40 µM	24 µM	> 40 µM	O=C(/C=C/c1cn(CC(=O)N2CCOCC2)c2ccccc12)CC(=O)C(=O)O	> 40 µM	> 40 µM
9 µM	> 40 µM	31 µM	> 40 µM	O=C(/C=C/c1cn(-c2ccc(Cl)cc2)c2ccccc12)CC(=O)C(=O)O	27 µM	> 40 µM
> 40 µM	10 µM	33 µM	> 40 µM	C/C=C/n1cc(/C=C/C(=O)CC(=O)C(=O)O)c2ccccc21	> 40 µM	> 40 µM
> 40 µM	40 µM	8.9 µM	> 40 µM	CN(C)C(=O)Cn1cc(/C=C/C(=O)CC(=O)C(=O)O)c2ccccc21	> 40 µM	> 40 µM
> 40 µM	40 µM	2.5 µM	> 40 µM	C=C(C)Cn1cc(/C=C/C(=O)CC(=O)C(=O)O)c2ccccc21	40 µM	40 µM
> 40 µM	> 40 µM	> 40 µM	> 40 µM	CCOC(=O)C(=O)CC(=O)/C=C/c1cn(CC(=O)N2CCOCC2)c2ccccc12	–	–
> 40 µM	> 40 µM	10 µM	> 40 µM	COc1ccc(Cn2cc(/C=C/C(=O)CC(=O)C(=O)O)c3ccccc32)cc1	> 40 µM	> 40 µM
> 40 µM	> 40 µM	10 µM	> 40 µM	O=C(/C=C/c1cn(Cc2ccc(Cl)cc2)c2ccccc12)CC(=O)C(=O)O	19 µM	> 40 µM

Continued, compound first:

Compound	ID50 [1]	ID50 [2]	ID50 [3]	IC50 (DNA polymerase beta)	IC50 (MOLT-4)	IC50 (HeLa)
CCOC(=O)C(=O)CC(=O)/C=C/c1cn(-c2ccccc2)c2ccccc12	> 40 µM	> 40 µM	> 40 µM	–	–	–
CCOC(=O)C(=O)CC(=O)/C=C/c1cc(C(=O)c2ccc(F)cc2)c[nH]1	11 µM	> 40 µM	4.1 µM	> 40 µM	6.3 µM	> 40 µM
CCOC(=O)C(=O)CC(=O)/C=C/c1cc(C(=O)c2ccccc2)cn1Cc1ccc(C#N)cc1	> 40 µM	> 40 µM	> 40 µM	> 40 µM	–	–
CCOC(=O)C(=O)CC(=O)/C=C/c1cn(-c2ccc(O)cc2)c2ccccc12	> 40 µM	> 40 µM	> 40 µM	> 40 µM	–	–
O=C(/C=C/c1cc(C(=O)c2ccccc2)cn1Cc1ccccc1)CC(=O)C(=O)O	> 40 µM	20 µM	16 µM	> 40 µM	> 40 µM	> 40 µM
CCOC(=O)C(=O)CC(=O)/C=C/c1cn(Cc2ccc(C#N)cc2)c2ccccc12	> 40 µM	> 40 µM	> 40 µM	> 40 µM	–	–
CCCCn1cc(/C=C/C(=O)CC(=O)C(=O)OCC)c2ccccc21	> 40 µM	> 40 µM	> 40 µM	> 40 µM	–	–
CCOC(=O)C(=O)CC(=O)/C=C/c1cn(Cc2ccc(Cl)cc2)c2ccccc12	> 40 µM	> 40 µM	40 µM	> 40 µM	–	–
C/C=C/n1cc(/C=C/C(=O)CC(=O)C(=O)OCC)c2ccccc21	> 40 µM	> 40 µM	> 40 µM	> 40 µM	–	–
CCOC(=O)C(=O)CC(=O)/C=C/c1cn(C=C(C)C)c2ccccc12	> 40 µM	> 40 µM	> 40 µM	> 40 µM	–	–
CCOC(=O)C(=O)CC(=O)/C=C/c1cn(Cc2ccc(OC)cc2)c2ccccc12	> 40 µM	> 40 µM	> 40 µM	> 40 µM	–	–
CCOC(=O)C(=O)CC(=O)/C=C/c1cc(C(=O)c2ccccc2F)c[nH]1	> 40 µM	27 µM	20 µM	> 40 µM	15 µM	> 40 µM
O=C(/C=C/c1cc(C(=O)c2cccc(F)c2)c[nH]1)CC(=O)C(=O)O	> 40 µM	35 µM	0.78 µM	> 40 µM	> 40 µM	> 40 µM
N#Cc1ccc(Cn2cc(C(=O)c3ccccc3)cc2/C=C/C(=O)CC(=O)C(=O)O)cc1	> 40 µM	> 40 µM	6.8 µM	40 µM	40 µM	> 40 µM
CCOC(=O)C(=O)CC(=O)/C=C/c1cc(C(=O)c2cccc(F)c2)c[nH]1	> 40 µM	44 µM	6 µM	> 40 µM	30 µM	> 40 µM
C/C=C/Cn1cc(/C=C/C(=O)CC(=O)C(=O)OCC)c2ccccc21	> 40 µM	> 40 µM	> 40 µM	> 40 µM	–	–
CCOC(=O)C(=O)CC(=O)/C=C/c1cn(Cc2ccc(O)cc2)c2ccccc12	> 40 µM	> 40 µM	40 µM	> 40 µM	–	–
CCOC(=O)C(=O)CC(=O)/C=C/c1cn(Cc2ccccc2)c2ccccc12	> 40 µM	> 40 µM	> 40 µM	> 40 µM	> 40 µM	> 40 µM
CCOC(=O)C(=O)CC(=O)/C=C/c1cn(Cc2ccc(F)cc2)c2ccccc12	> 40 µM	> 40 µM	> 40 µM	> 40 µM	–	–
CCOC(=O)C(=O)CC(=O)/C=C/c1cn(-c2ccc(Cl)cc2)c2ccccc12	6 µM	> 40 µM	> 40 µM	> 40 µM	–	–
CCOC(=O)C(=O)CC(=O)/C=C/c1cc(C(=O)c2ccccc2)cn1Cc1ccc(F)cc1	> 40 µM	> 40 µM	> 40 µM	> 40 µM	–	–
CCOC(=O)C(=O)CC(=O)/C=C/c1cc(C(=O)c2ccccc2)cn1Cc1ccccc1	> 40 µM	> 40 µM	> 40 µM	> 40 µM	–	–
CCOC(=O)C(=O)CC(=O)/C=C/c1cn(CCC(C)C)c2ccccc12	> 40 µM	> 40 µM	> 40 µM	> 40 µM	–	–
